Experimental data from different studies.
Compare with care: the assays were run in different laboratories.

Compound | target or system | test | system | setting | endpoint | result
NS(=O)(=O)c1nnc(NC(=O)C2CCCC3(CCCCC3)C2)s1 (stereo not shown) |  | metabolic stability | mouse, liver microsomes | 1 h | compound remaining | 47.7%
N#Cc1ccc(C[C@H](Nc2c(Nc3ccc(F)cc3)c(=O)c2=O)C(=O)N2CCc3ccccc32)cc1 |  | metabolic stability | rat, liver microsomes | 10 µM, 30 min, pH 7.4 | compound remaining | 35%
Cc1cc(/C=C/C#N)cc(C)c1Nc1ccnc(Nc2ccc(C#N)cc2)n1 | MT4 | cell growth or viability, MTT |  | 5 days | CC50 | > 5.46 µM
N#Cc1ccc(C[C@H](Nc2ncc(-c3ccc(F)cc3)o2)C(=O)N2CCc3ccccc32)cc1 |  | metabolic stability | rat, liver microsomes | 10 µM, 30 min, pH 7.4 | compound remaining | 40%
Cc1cn([C@H]2C[C@H](N=[N+]=[N-])[C@@H](CO)O2)c(=O)[nH]c1=O | MT4 | cell growth or viability, MTT |  | 5 days | CC50 | > 7.48 µM
NS(=O)(=O)c1nnc(NC(=O)CCC2CC3CCC2C3)s1 (stereo not shown) |  | metabolic stability | mouse, liver microsomes | 1 h | compound remaining | 41%
N#C[C@@]1(c2ccc3c(N)ncnn23)O[C@H](CO)[C@@H](O)[C@H]1O |  |  | dog, plasma | 1 µM | fraction unbound | 0.881
Cc1cc(C#N)cc(C)c1Oc1nc(Nc2ccc(C#N)cc2)nc(N)c1Br | MT4 | cell growth or viability, MTT |  | 5 days | CC50 | > 4.59 µM
N#Cc1ccc(C[C@H](NC(=O)c2cc3ccc(F)cc3[nH]2)C(=O)N2CCc3ccccc32)cc1 |  | metabolic stability | rat, liver microsomes | 10 µM, 30 min, pH 7.4 | compound remaining | 90%
COc1cc(-c2cc(C(C)=O)n3ccccc23)c(OC)cc1Cn1ccnc1 |  | metabolic stability | rat, liver microsomes | 1 µM, 1 h, pH 7.4 | compound remaining | 62%
